In ChEMBL document CHEMBL4513216, “Probing the Open Global Health Chemical Diversity Library for Multistage-Active Starting Points for Next-Generation Antimalarials” (ACS Infect Dis, 2020):

Assay: Toxicity liver stage against HepG2, at 10uM
Type: cell-based
Parameters: test concentration 10 uM, cell line HepG2-A16-CD81EGFP
Conditions: human, HepG2-A16-CD81EGFP cells; read-out: INHIBITION
Outline: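 Uninfected HepG2-A16-CD81EGFP cells, 3 × 10^3 per well, 1536-well, plated on prespotted compound at 10 μM final, parasite-free screening media added to match infected plates; puromycin 10 μM positive, DMSO 0.5% negative; run in parallel with 48 h PbLuc assay at 37 °C, 5% CO2; viability by CellTiter-Glo luminescence, normalized to controls.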

SMILES | cytotoxicity at 10 µM [%]
CN(CC(=O)N1CCc2[nH]c3ccc(F)cc3c2C1)CC1OCCO1 | 6.19
CCOC(=O)CNC(=O)c1cccnc1Oc1ccc(Cl)cc1 | 1.63
Cc1nc(N2CCN(C)CC2)ncc1C(=O)N1CCN(C)CC1 | 3.85
COc1ccc(C(=O)N2CC(=O)N(C3CCC3)CC(O)C2)cc1OC (stereo unspecified) | 4.35
CN1C(=O)COc2cc(NC(=O)CCc3nc4cccnc4[nH]3)ccc21 | -4.13
Cc1ccc(C)c(S(=O)(=O)NCCNc2ccc(-n3cccc3)nn2)c1 | 1.77
CCn1cc2c(n1)C(COCC1CC1)CN(C(=O)c1cnoc1C)C2 (stereo unspecified) | 17.5
CN(C)CC(=O)N1CCc2ncnc(-c3ccoc3)c2CC1 | -7.36
O=C(NCCc1ccccc1)N1CC[C@@H]2CNS(=O)(=O)[C@@H]2CC1 | -5.12
Cc1nnc([C@@]23CCO[C@@H]2CCN(S(C)(=O)=O)C3)o1 | 9.16
Cc1ccc(CN2CC[C@H]3OCC[C@@]3(C(=O)N3CCCO3)C2)s1 | 2.08
O=C(Cc1ccc2c(c1)OCC2)Nc1nn[nH]n1 | 0.548
CN(CC1CC1)c1ccc2ccc(C(=O)NCCN3CCOCC3)cn12 | 5.57
CC(C)CN1CCC2(CCN(Cc3ccsc3)CC2)C1=O | 5.24
Cc1nc([C@@H]2C[C@@H]3CCN(C(=O)c4occc4C)C[C@H]3O2)no1 | -1.04
CCn1ccc(NC(=O)CN2C(=O)C(C)(C)c3ccccc32)n1 | -16.9
CCC(c1ccccc1)c1nn2c(CN(CC)CC)nnc2s1 (stereo unspecified) | 7.79
COC(=O)c1cccc(NS(=O)(=O)c2cnc(NC(C)=O)s2)c1 | 7.21
CC1(c2ncc(CN3CCN(c4ncccn4)CC3)cn2)CCCCO1 (stereo unspecified) | 1.16
c1cnc(Nc2ccc(C3CCCCN3Cc3ccncc3)cn2)nc1 (stereo unspecified) | -1.57
CCNC(=O)C1(Cc2cc(-c3ccc(C)cc3)no2)CCCN(C)C1 (stereo unspecified) | 7.9
CNC(=O)C1CN(c2ccnc(C)n2)CCN(C2CCOCC2)C1 (stereo unspecified) | -0.762
COCC(=O)N1CCCCC1c1nc(C)c2c(n1)N(CC1CC1)C(=O)C2 (stereo unspecified) | 10.5

SMILES | cytotoxicity at 10 µM [%]
O=C(O)c1ccccc1-n1cnc(CN2CCCc3ccccc32)c1 | 6.58
CN(C)C(=O)Cn1c(C2CC2)c(CN2CCSCC2)c2cccnc21 | 4.06
Cc1cc(-c2c[nH]nc2C2CCCCN2C(=O)c2ccccc2)on1 (stereo unspecified) | 7.9
Nc1nccc(C2CCCN(CC3CC3)C2)n1 (stereo unspecified) | 0.631
Cn1cc(CN2CCOC(c3nccnc3-c3cccc(F)c3)C2)cn1 (stereo unspecified) | 8.12
c1cnc(N2CCC(c3cc4cccnc4[nH]3)CC2)nc1 | -7.28
COCCC(=O)N1CCCC1c1nc(O)cc(C(C)C)n1 (stereo unspecified) | -26.4
CC(C)c1cc(O)nc(C2CCCN2C(=O)C(C)(C)C)n1 (stereo unspecified) | -17.8
OCCN1CCC(c2cncc(-c3cccc(Cl)c3)n2)CC1 | -31.7
Cc1cc(CN2CCC(O)(Cn3ccc4ncccc43)CC2)c(C)s1 | -16.1
Cc1cc(C2CCCN(C(=O)c3cccnc3)C2)ccn1 (stereo unspecified) | -21.3
CC(C)(C)C(=O)N1CCC(c2nc(O)cc(-c3ccccn3)n2)CC1 | -1.13
CN(Cc1ccc(F)cc1)CC1(O)CCN(C(=O)c2ccccc2)C1 (stereo unspecified) | -1.7
Oc1nc(N2CCOCC2)nc2c1CCN(Cc1cccnc1)CC2 | -3.71
CCn1cc(CNC(C)c2noc(-c3ccc(Cl)cc3)n2)cn1 (stereo unspecified) | 3.63
Cn1ccc(CS(=O)(=O)Cc2cccc(F)c2)cc1=O | 6.83
Cc1cccc(OCC(=O)NS(=O)(=O)Cc2ccccc2)c1 | 0.224
Cc1ccc(N2CCC(NC(C)c3cccs3)CC2)nc1 (stereo unspecified) | -9.64
Cc1ncc(C(=O)N2CCCC2c2c(C)nn(C)c2C)s1 (stereo unspecified) | 1.51
CCC(C)(C)N(C)CCOc1cccc(S(C)(=O)=O)c1 | -8.42
CCN1CCN2CCCN(S(=O)(=O)c3ccc(S(C)(=O)=O)cc3)C2C1=O (stereo unspecified) | 5.36
Cc1noc(CCCC(=O)NCC(c2ccco2)N2CCCC2)n1 (stereo unspecified) | -0.363
Cc1c(C(=O)N2CCCOCC2)nnn1-c1cccc2cnccc12 | 11.8

SMILES | cytotoxicity at 10 µM [%]
Cc1cnn(CCC(=O)NS(=O)(=O)N2CCCc3ccccc32)c1 | 9.73
Cc1cc(C(=O)OCC2CCCN2C(N)=O)c(C)o1 (stereo unspecified) | 6.72
O=C(Cc1ccc2c(c1)CCO2)Nc1ccc(-n2cncn2)nc1 | 3.62
COC(=O)C1CN(Cc2ccccc2C(C)(C)C#N)CCO1 (stereo unspecified) | -1.78
Cc1cnc(CN(C)C2CCN(Cc3cnc(C)s3)C2)o1 (stereo unspecified) | -0.0499
Cc1cnn(CCNCC(O)c2ccc(C(F)(F)F)cc2)c1 (stereo unspecified) | 4.48
CC(C)Oc1ncc(C(=O)N2CCCC(C(=O)O)C2)cc1Cl (stereo unspecified) | -6.94
O=C(CN1CCCCC1Cn1cncn1)Nc1ccncc1 (stereo unspecified) | 11.2
c1cncc(CN(Cc2ccc(-n3ccnc3)cc2)CC2CCCO2)c1 (stereo unspecified) | -0.242
Cc1cnn(CC2CCCN2C(=O)c2ccc3c(c2)nnn3C)c1 (stereo unspecified) | 18.4
Cc1noc(C(C)Nc2ccc(N3CCOCC3)cc2C)n1 (stereo unspecified) | -3.92
CC(NCC1CCN(CCO)CC1)c1ccc(Cl)cc1 (stereo unspecified) | -9.12
Cc1nnc(CN(C)CCCOc2ccc(Cl)cc2)o1 | -1.69
Cn1nc(Br)c2c(NCCSCCCO)ncnc21 | 14.5
O=C(c1ccc(=O)[nH]n1)N(CCO)Cc1cc(Br)ccc1F | 7.56
COc1ccc(OC)c(-n2nnnc2SCC2CCCN(C)C2)c1 (stereo unspecified) | 1.28
CC(Cc1cccc(F)c1)NCc1cnc(N2CCN(C)CC2)nc1 (stereo unspecified) | -5.44
N#Cc1ccc(F)c(CN2CCNC(=O)C2c2cccs2)c1 (stereo unspecified) | 11.5
COc1ccc(C)cc1CN(C)CCCNS(C)(=O)=O | -43.2
CC(C)CC(C)NCCCN1CCCN(C)CC1 (stereo unspecified) | 24.7
CC(C)CNC(=O)Nc1ccc(CN2CCOC2=O)cc1 | 10.2
CCOCC1CN(S(=O)(=O)Cc2ccccc2)Cc2nccn2C1 (stereo unspecified) | -105
CCC1=N[C@@]2(CC[C@@H]3CN(CC)C[C@@H]32)C(=O)N1C | -102

SMILES | cytotoxicity at 10 µM [%]
CSCc1noc(CNC(=O)C2CCN(C(=O)C3CC3)CC2)n1 | 11.5
Cc1ccc(N2CCCN(CC3CC3)C(C(C)C)C2)nn1 (stereo unspecified) | 13.3
CCCNc1ncc(C2CC(=O)NCc3nc4ccccn4c32)cn1 (stereo unspecified) | -3.69
COCC(=O)N1CC[C@]2(O)CCN(Cc3cccnc3OC)C[C@@H]2C1 | 8.72
Cc1cc(NC(C)Cc2cccnc2)n2nccc2n1 (stereo unspecified) | 3.01
C=C(C)COc1cccc(CN(C)C(C)c2ccncn2)c1 (stereo unspecified) | -47.6
CCCc1ccc(C(=O)N2CCc3c(nc(N(C)C)[nH]c3=O)C2)cc1 | 8.7
CCc1cc(NC2CCS(=O)(=O)CC2)nc(N2CCCCC2)n1 | -15.8
CN1CCCC(CCC(=O)N2CCc3[nH]c(-c4ccccc4)nc3C2)C1 (stereo unspecified) | -4.13
CCc1cc(N(C)CCc2c(C)n[nH]c2C)ncn1 | -4.45
COc1cccc(OCC2CCCN(C(=O)c3ccc(N)nc3)C2)c1 (stereo unspecified) | 3.37
COCCNc1cc(-c2ccccc2S(N)(=O)=O)c2cc[nH]c2n1 | 6.68
c1cnn(CCC2CCN(Cc3ccc4[nH]ccc4c3)CC2)c1 | -7.57
O=C(CCn1cnnn1)N1CCCC(CO)(CCCc2ccccc2)C1 (stereo unspecified) | 2.74
CCCOC1CCCN(Cc2nc(-c3cccs3)oc2C)C1 (stereo unspecified) | -53.1
COC(=O)c1ccc(CNC(=O)Cc2csc(C(C)=O)c2)cc1 | 5.03
CC(C)c1cc(=O)[nH]c(-c2ccccc2CN2CCCCCC2)n1 | -2.1
COc1ccc(F)c(-c2cc(C)nc(N)n2)c1 | 5.47
CS(=O)(=O)N1CCCn2nc(CNc3cc(C#N)ccn3)cc2C1 | -8.5
COC(=O)c1cc(C)nc(N2CCN(Cc3cc(C(C)C)no3)CC2)n1 | 3.29
OCCn1ncc2c1CN(CC1CCOc3ccccc3C1)C2 (stereo unspecified) | -5.35
Cc1cc(C(F)(F)F)cc(=O)n1Cc1nc(C(C)C)no1 | 0.9
Cc1nccn1Cc1nnc(C2CCCN(Cc3cccnc3)C2)n1C (stereo unspecified) | -6.15

SMILES | cytotoxicity at 10 µM [%]
Cc1ccc(CC(=O)N2CCCC(c3ccn[nH]3)C2)cn1 (stereo unspecified) | 0.691
CNc1nc(CNC(=O)Nc2ccc([S+](C)[O-])c(F)c2)cs1 (stereo unspecified) | -12.2
O=C(O)c1cc(S(=O)(=O)N2CCOc3ccccc32)cc(Cl)c1Cl | -4.36
COc1cc(C)nc(N2CCN(C(=O)COCC3CC3)CC2)n1 | -5.92
O=C(O)c1c[nH]c2cc(NS(=O)(=O)c3cccc(Cl)c3F)ccc12 | -10.5
Cc1ccc(C(=O)N2CCN(CCC(C)(C)C)CC2)c(=O)[nH]1 | -6.95
NC(=O)CC1CCN(C(=O)CCOc2ccc(Cl)cc2)CC1 | -7.98
CCCNC(=O)CN1CCN(Cc2csc(C(C)(C)C)n2)CC1 | -7.88
COc1cccc(Nc2nc(C3CCNCC3)c3sc(C)c(C)n23)c1 | 4.24
COc1ccc(C(CNS(=O)(=O)c2cn(C)nc2C)N2CCCC2)cc1 (stereo unspecified) | 4.11
Cc1cccc(CS(=O)(=O)c2nnc([C@@H](N)Cc3ccccc3)o2)c1 | 7.09
CCCS(=O)(=O)N1CCn2cc(CNc3ccccn3)nc2C1 | 9.1
O=C(c1cscn1)N1CCc2ncc(CN3CCCC3)n2CC1 | -111
CC(C)N1CCC2(CCCN(C(=O)c3cncn3C)C2)CC1 | -0.0499
O=C(c1cnccn1)N1CC2(CCN(Cc3ccsc3)C2)C1 | -4.23
Cc1cccc(C(=O)N2C[C@@H]3CCN(c4cccnc4)C[C@@H]3C2)c1 | 3.76
Clc1ccccc1CN1CCc2nc(C3CCNCC3)ncc2C1 | -36.6
COCCN1CCN(Cc2ccco2)Cc2ccc(C)nc21 | 0.657
COc1ccc(F)cc1C(=O)N1C[C@H]2CC(OC)C[C@H]2C1 (stereo partly specified) | -2.19
